Experimental data of several laboratories.
Protocols differ between the studies behind these lines.

The half-life of `Cl.Fc1ccc(Oc2ccc(Nc3ccc4ncc(OCC5CCNCC5)nc4c3)cc2)cc1` is reported as greater than 40 h (SCID mouse; plasma; intraperitoneal; 50 mg/kg).
For `CN(C)C(=O)c1cc2cnc(Nc3ccc(-c4ccc5c(=O)cc(N6CCOCC6)oc5c4)cc3)nc2n1C1CCCC1`, the half-life was 3.3 h (BALB/c mouse; plasma; oral; 20 mg/kg).
The half-life of `Cc1cc(-c2ccnc3[nH]cc(F)c23)cc(F)c1[C@@]1(O)[C@H](C)CN(C(=O)CN)C[C@@H]1C` is reported as 8.5 h (male CD-1 mouse; plasma; oral; 3 mg/kg).
For `COC1=CC(c2ccc[nH]2)=N/C1=C\c1cc(Cc2ccc(OC(F)(F)F)cc2)c(C)[nH]1.Cl`, the half-life was 58.3 h (male CD-1 mouse; liver; oral; 40 mg/kg; single dose).
With `CSC1O[C@@H]([C@H](NC(=O)[C@H]2NC[C@@H]3C[C@H](CC(C)C)CCO[C@H]32)[C@H](C)Cl)C(O)[C@@H](O)[C@H]1O` (some centres unmarked) the half-life was 2.05 h (mouse; plasma; intravenous; 3 mg/kg; single dose).
For `CCCC[C@@H](NC(=O)[C@@H](Cc1cn(C(=O)OC)c2ccccc12)NC(=O)[C@H](CC(C)(C)C)NC(=O)N1[C@H](C)CCC[C@@H]1C)C(=O)O`, the half-life was 0.68 h (male CD-1 mouse; plasma; intravenous; 3 mg/kg).
`O=C1CCC(N2Cc3cc(C4CCN(Cc5ccccc5)CC4)ccc3C2=O)C(=O)N1` (centres unmarked) gave a half-life of 1.28 h (male CD-1 mouse; plasma; oral; 3 mg/kg).
For `CC1(CNc2nc(-c3cccs3)nc(Cl)c2-c2c(F)cc(N)cc2F)COC1`, the half-life was 1.51 h (mouse; plasma; intraperitoneal; 2.5 mg/kg).
`Cc1ncsc1-c1ccc([C@H](CC(=O)N2CC3(C2)CN(c2ccc(C#Cc4ccc(C(=O)N5CCC(n6cc(-c7ccc8c(c7)CCN8C(=O)Cc7cccc(OC(F)(F)F)c7)c7c(N)ncnc76)CC5)cc4)cn2)C3)NC(=O)[C@@H]2C[C@@H](O)CN2C(=O)[C@@H](NC(=O)C2(F)CC2)C(C)(C)C)cc1` has a half-life of 5.9 h (male C57BL/6 mouse; plasma; intravenous; 1 mg/kg).
`Cc1ccc(CCC(=O)Nc2nnc(S(N)(=O)=O)s2)cc1` gave a half-life of 4.64 h (male BALB/c mouse; plasma; oral; 20 mg/kg).
The half-life of `Cc1ncsc1-c1ccc([C@H](C)NC(=O)[C@@H]2C[C@@H](O)CN2C(=O)[C@@H](NC(=O)CCCCCCCCC(=O)N2CCC(n3cc(-c4ccc5c(c4)CCN5C(=O)Cc4cccc(OC(F)(F)F)c4)c4c(N)ncnc43)CC2)C(C)(C)C)cc1` is reported as 3.1 h (male C57BL/6 mouse; plasma; intravenous; 1 mg/kg).
The half-life of `NCc1ccc(-c2nn(Cc3ccncc3)c3ccccc23)o1` is reported as 5.69 h (male CD-1 mouse; plasma; intraperitoneal; 30 mg/kg).
With `Cc1ccc2c(c1)C(=O)[C@]1(O)CCN(c3ccc4nc(C)ccc4c3)C1=N2.Cl` the half-life was 10.5 h (mouse; brain; subcutaneous; 5 mg/kg).
For `OCc1ccc(-c2nn(Cc3ccccc3)c3ccccc23)o1`, the half-life was 1.86 h (male CD-1 mouse; plasma; oral; 10 mg/kg).
`CC(C)(C)c1sc2ncnc(Oc3c(F)cccc3OC(F)(F)F)c2c1-c1ccc(Cl)cc1` has a half-life of 2.49 h (mouse; plasma; intravenous; 1 mg/kg).
`Cc1ccc(OCC(=O)N[C@@H](Cc2c[nH]c3ccccc23)C(=O)OC(C)C)cc1` has a half-life of 2.2 h (male Sprague-Dawley mouse; plasma; intravenous; 10 mg/kg).
`Cc1cc(-c2ccnc3[nH]cc(F)c23)cc(F)c1[C@@]1(O)[C@H](C)CN(C2CCS(=O)(=O)CC2)C[C@@H]1C` has a half-life of 2.5 h (male CD-1 mouse; plasma; oral; 3 mg/kg).
`COC1=CC(c2ccc[nH]2)=N/C1=C\c1[nH]c(Cc2ccc(OC(F)(F)F)cc2)cc1Cc1ccc(OC(F)(F)F)cc1` has a half-life of 7.62 h (male CD-1 mouse; liver; oral; 40 mg/kg; single dose).
For `OCc1nc2ccc(NCc3ccc(C(F)(F)F)cc3)cc2[nH]1`, the half-life was 3.6 h (male BALB/c mouse; plasma; oral; 10 mg/kg).
`Cc1[nH]c(C)c(S(=O)(=O)Nc2ccc(C(F)(F)F)c(Cl)c2)c1C(=O)N1CCC(F)(F)C1` has a half-life of 3.65 h (male CD-1 mouse; brain; intraperitoneal; 40 mg/kg).
`COCC(=O)N1CCc2[nH]c3c(Cl)c(Cl)ccc3c2[C@@H]1C` gave a half-life of 4.82 h (C57BL/6 mouse; blood; oral; 20 mg/kg).
With `NCc1ccc(-c2nn(Cc3ccccc3)c3ccccc23)o1` the half-life was 2.33 h (male CD-1 mouse; plasma; intraperitoneal; 30 mg/kg).
`COc1ccc(C[C@H](NC(=O)[C@H](C)NC(=O)CN2CCOCC2)C(=O)N[C@@H](Cc2ccccc2)C(=O)C2(C)CO2)cc1` (stereo in doubt) gave a half-life of 0.7 h (mouse; plasma; oral; 20 mg/kg; single dose).
